Experimental findings from ChEMBL document CHEMBL1123771, “Synthesis and structure-activity relationships of potent new angiotensin converting enzyme inhibitors containing saturated bicyclic amino acids” (J Med Chem, 1987) are described below.

For test [1], the target named is T1, Angiotensin-converting enzyme (Rattus norvegicus, UniProt P47820).
T1 sequence (P47820 whole entry): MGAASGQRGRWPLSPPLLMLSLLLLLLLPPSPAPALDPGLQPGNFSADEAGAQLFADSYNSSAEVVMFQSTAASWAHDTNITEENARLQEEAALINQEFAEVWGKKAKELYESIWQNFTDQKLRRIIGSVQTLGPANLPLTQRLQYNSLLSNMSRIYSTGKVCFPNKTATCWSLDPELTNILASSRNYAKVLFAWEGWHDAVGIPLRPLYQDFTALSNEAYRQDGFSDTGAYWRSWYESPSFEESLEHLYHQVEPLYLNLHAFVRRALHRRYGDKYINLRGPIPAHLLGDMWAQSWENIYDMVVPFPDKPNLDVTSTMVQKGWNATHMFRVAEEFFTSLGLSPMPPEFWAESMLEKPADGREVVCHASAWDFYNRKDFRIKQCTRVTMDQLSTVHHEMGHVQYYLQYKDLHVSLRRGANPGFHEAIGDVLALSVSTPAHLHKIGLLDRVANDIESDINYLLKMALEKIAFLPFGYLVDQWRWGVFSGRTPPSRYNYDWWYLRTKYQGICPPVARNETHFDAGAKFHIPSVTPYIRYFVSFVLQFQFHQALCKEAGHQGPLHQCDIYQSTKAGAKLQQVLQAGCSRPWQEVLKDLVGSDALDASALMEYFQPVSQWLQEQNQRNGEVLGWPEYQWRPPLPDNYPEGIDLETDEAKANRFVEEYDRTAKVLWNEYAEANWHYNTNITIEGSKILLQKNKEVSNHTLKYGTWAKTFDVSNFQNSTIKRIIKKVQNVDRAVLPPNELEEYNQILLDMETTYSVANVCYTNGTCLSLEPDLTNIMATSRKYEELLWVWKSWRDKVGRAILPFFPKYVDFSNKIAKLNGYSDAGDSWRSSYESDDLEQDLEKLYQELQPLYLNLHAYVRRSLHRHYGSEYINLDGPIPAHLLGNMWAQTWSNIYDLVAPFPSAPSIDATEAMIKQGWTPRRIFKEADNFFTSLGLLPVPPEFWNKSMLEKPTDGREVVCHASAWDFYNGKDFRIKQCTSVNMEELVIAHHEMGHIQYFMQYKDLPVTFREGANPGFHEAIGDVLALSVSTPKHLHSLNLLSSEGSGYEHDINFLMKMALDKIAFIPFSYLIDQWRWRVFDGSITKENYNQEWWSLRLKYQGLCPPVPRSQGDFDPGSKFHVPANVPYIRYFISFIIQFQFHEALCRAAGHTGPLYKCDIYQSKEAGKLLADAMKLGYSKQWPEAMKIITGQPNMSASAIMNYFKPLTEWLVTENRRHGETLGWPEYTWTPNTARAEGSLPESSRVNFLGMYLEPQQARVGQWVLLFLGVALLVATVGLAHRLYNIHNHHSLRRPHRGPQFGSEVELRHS
The experiment in a line: Inhibition of rat Angiotensin I converting enzyme (ACE), using Hip-Gly-Gly as synthetic substrate. A digest of the protocol:
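Radioassay of converting-enzyme activity with Hip-Gly-Gly as substrate; compounds dissolved at 2–5 mg/mL in Me2SO, then diluted to test concentrations in pH 8 buffer (0.05 M Hepes, 0.1 M NaCl, 0.6 M Na2SO4).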

For test [2], the system named is Rattus norvegicus. The experiment in a line: Mean aortic base line blood pressure in conscious renal 2-kidney/1-clip goldblatt hypertensive rat at a dose 30 mg/kg administered orally. It counts as functional, Artery. As to conditions: route oral.
The subject of test [3] is Rattus norvegicus. The experiment in a line: Maximum change in mean aortic blood pressure in conscious renal 2-kidney/1-clip goldblatt hypertensive rat at a dose 30 mg/kg administered orally at 8h; 3 animals tested. It counts as functional, Artery. Particulars: route oral. A digest of the protocol: (§1)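 Male Sprague–Dawley rats made hypertensive at 4 weeks old by silver clip (0.2-mm gap) on left renal artery, contralateral kidney intact; 4–8 weeks development, cannulated (280–320 g), only mean aortic pressure >160 mmHg used. Oral dosing; 1-min running-average aortic pressure and heart rate logged every 30 min; maximum change from base line, mean ± SEM.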

Test [4] deals with Rattus norvegicus. Nature of the test: Maximum change in mean aortic blood pressure in conscious renal 2-kidney/1-clip goldblatt hypertensive rat at a dose 30 mg/kg administered orally at 6 h; 3 animals tested. It counts as functional, Artery. Particulars: route oral. A digest of the protocol: as §1
Test [5] deals with Rattus norvegicus. The experiment in a line: Maximum change in mean aortic blood pressure in conscious renal 2-kidney/1-clip goldblatt hypertensive rat at a dose 30 mg/kg administered orally at 5h; 4 animals tested. It counts as functional, Artery. As to conditions: route oral. A digest of the protocol:
(§2)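 Male Sprague–Dawley rats, 4 weeks old, given a silver clip (0.2-mm gap) on the left renal artery with the other kidney intact. Hypertension developed over 4–8 weeks, then rats (280–320 g) were aortic-cannulated; only those with mean pressure >160 mmHg were used. Oral dosing. One-minute running averages were logged every 30 min. Results are mean ± 1 SEM, from 3–5 rats.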

Test [6] relates to Rattus norvegicus. Nature of the test: Maximum change in mean aortic blood pressure in conscious renal 2-kidney/1-clip goldblatt hypertensive rat at a dose 30 mg/kg administered orally at 8h; 4 animals tested. It counts as functional, Artery. Particulars: route oral. The method in brief:
as §2

In test [7] the test system is Rattus norvegicus. The experiment in a line: Maximum change in mean aortic blood pressure in conscious renal 2-kidney/1-clip goldblatt hypertensive rat at a dose 30 mg/kg administered orally at 6 h; 4 animals tested. It counts as functional, Artery. As to conditions: route oral.
Test [8] concerns Rattus norvegicus. Nature of the test: Mean aortic base line blood pressure in conscious renal 2-kidney/1-clip goldblatt hypertensive rat at a dose 3 mg/kg administered orally. It counts as functional, Artery. As to conditions: route oral. The method in brief: as §2
Test [9] deals with Rattus norvegicus. The experiment in a line: Maximum change in mean aortic blood pressure in conscious renal 2-kidney/1-clip goldblatt hypertensive rat at a dose 3 mg/kg administered orally at 6 h; 4 animals tested. As to conditions: route oral. It counts as functional, Artery.

Regarding `O=C(O)[C@@H]1CCCN1C(=O)CCS`, inhibition in [1] was half-maximal at 820 nM (IC50).

`CC(CS)C(=O)N1C(=O)CCC1C(=O)O` (stereo unspecified) came in with an IC50 in test [1] of 9.3 nM. Moreover, the “Mean aortic blood pressure” value in test [2] is 185 mmHg; in [3] it was -48 mmHg.

In the case of `CC(=O)SCC(C)C(=O)N1C(=O)C2CCCCC2C1C(=O)O` (stereo unspecified), the IC50 in [1] is 300 nM.

As for `C1CCC(NC2CCCCC2)CC1.CC(CS)C(=O)N1C(=O)C2CCCCC2C1C(=O)O` (stereo unspecified), the results for the “Mean aortic blood pressure” value in test [2] and in test [3] were 192 mmHg and -100 mmHg, respectively.

As for `C1CCC(NC2CCCCC2)CC1.O=C(O)C1C2CCCCC2C(=O)N1C(=O)CCS` (stereo unspecified), the entries for the “Mean aortic blood pressure” value in [2] and in test [3] were 205 mmHg and -57 mmHg, respectively.

Consider `C1CCC(NC2CCCCC2)CC1.O=C(O)C1C2CCCCC2CN1C(=O)CCS` (stereo unspecified), for which the “Mean aortic blood pressure” value in test [4] is reported as -76 mmHg; in test [2] it was 184 mmHg.

As to `O=C(O)C1Cc2ccccc2N1C(=O)CCS` (stereo unspecified), in test [1], the IC50 was found to be 140 nM.

In turn, `O=C(O)[C@@H]1CCC(=O)N1C(=O)CCS` came in with a 50% inhibitory concentration (IC50) in test [1] of 960 nM.

Take `C[C@H](N[C@@H](CCc1ccccc1)C(=O)O)C(=O)N1[C@H](C(=O)O)C[C@@H]2CCCC[C@@H]21`: the “Mean aortic blood pressure” value in test [2] is reported as 198 mmHg; in test [5], -104 mmHg.

The molecule `O=C(NC(Cc1ccccc1)C(=O)CCC(=O)N1C(C(=O)O)CC2CCCCC21)c1ccccc1` (stereo unspecified) gave an IC50 in test [1] of 11 nM. Also, the results for the “Mean aortic blood pressure” value in [6] and in test [2] were -27 mmHg and 169 mmHg, respectively.

With `CCOC(=O)C(CCc1ccccc1)N1C(=O)C2CC3CCCCC3N2C(=O)C1C` (stereo unspecified), the IC50 in test [1] was over 100000 nM.

For `O=C1SCCC(=O)N2C1CC1CCCCC12` (stereo unspecified), the IC50 in [1] worked out at 7 nM.

Take `CC(CSC(=O)c1ccccc1)C(=O)N1[C@H](C(=O)O)C[C@@H]2CCCC[C@@H]21` (stereo partly specified): the IC50 in test [1] amounted to 540 nM.

In the case of `CC(CS)C(=O)N1CC2CCCCC2C1C(=O)O` (stereo unspecified), the “Mean aortic blood pressure” value is listed as 152 mmHg in [2] and -50 mmHg in test [7].

In the case of `CCOC(=O)C(CCc1ccccc1)NC(C)C(=O)N1C(=O)CCC1C(=O)O` (stereo unspecified), it took 63 nM to reach half-maximal inhibition in test [1] (IC50).

As for `C[C@H](CS)C(=O)N1c2ccccc2C[C@H]1C(=O)O`, in [1], the IC50 came out at 3.7 nM. This IC50 lies about 17-fold lower than the previous one.

`CC(=O)SCCC(=O)N1[C@H](C(=O)O)C[C@@H]2CCCC[C@@H]21` (stereo in doubt; 8a) yielded an IC50 in test [1] of 560 nM. Compared with the last molecule, the IC50 is about 150-fold higher.

On to `CC(=O)SCCC(=O)N1[C@H](C(=O)O)C[C@@H]2CCCC[C@@H]21` (stereo in doubt; 8c), for which the IC50 in test [1] amounted to 480 nM.

Take `O=C(O)[C@@H]1C[C@@H]2CCCC[C@@H]2N1C(=O)CCS` (stereo in doubt; 8d): the midpoint of inhibition in [1], the IC50, lay at 6.4 nM. This IC50 is about 75-fold lower than that of the molecule before.

As to `CC(=O)SCC(C)C(=O)N1[C@H](C(=O)O)C[C@@H]2CCCC[C@@H]21` (stereo in doubt; 9a), in [1], the IC50 is 160 nM.

Molecule `CC(=O)SCC(C)C(=O)N1[C@H](C(=O)O)C[C@@H]2CCCC[C@@H]21` (stereo in doubt; 9b) displayed an IC50 in test [1] of 35000 nM.

`CC(CS)C(=O)N1[C@H](C(=O)O)C[C@@H]2CCCC[C@@H]21` (stereo in doubt; 9d) yielded an IC50 in test [1] of 1100 nM.

As for `CC(CS)C(=O)N1[C@H](C(=O)O)C[C@@H]2CCCC[C@@H]21` (stereo in doubt; 9f), the IC50 in [1] came out at 5.2 nM. Further, the “Mean aortic blood pressure” value was -72 mmHg in test [4] and 193 mmHg in test [2] (30 mg/kg).

On to `CCOC(=O)C(CCc1ccccc1)NC(C)C(=O)N1[C@H](C(=O)O)C[C@@H]2CCCC[C@@H]21.Cl` (stereo in doubt; 17a), for which the “Mean aortic blood pressure” value in test [8] is given as 199 mmHg; in test [9], -87 mmHg.

As usually defined, the IC50 is the concentration that gives 50% inhibition. Low readings indicate inhibition by little substance, high ones a need for much substance.
